Publication PMC7017412 (ACS Omega, 2020)
Numbering of substitutions follows the chain as printed.

Assays:
WT hTMPK [1] = biological target: T1, WT hTMPK (Homo sapiens, UniProt P23919); type: binding; details: WT–AZTMP, 2 mM ADP, Ile184δ1 CPMG RD
T1 sequence (P23919 1-212): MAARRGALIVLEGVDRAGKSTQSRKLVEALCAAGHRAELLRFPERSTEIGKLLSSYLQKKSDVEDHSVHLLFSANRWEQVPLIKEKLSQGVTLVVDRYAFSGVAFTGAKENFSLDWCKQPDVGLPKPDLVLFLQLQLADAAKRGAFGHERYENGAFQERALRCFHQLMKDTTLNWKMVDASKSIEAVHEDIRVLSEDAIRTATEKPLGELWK
How it was run: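 Ile184δ1 CHD2 methyl 1H CPMG dispersion was run at 34 °C on a WT–AZTMP sample with 2 mM ADP, in pH 6.9 MES/MgCl2 D2O buffer. Trelax was 40 ms with ncyc 1–78. pa and kex were fitted by grid search to the full exchange equation, and koff was derived from them. Errors are ±2 standard error from 100 bootstrap resampled datasets.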

WT hTMPK [2] = biological target: T1, WT hTMPK; assay: ADP binding constants by two-dimensional NMR lineshape fitting of ADP titration; details: for Kd / koff: 34 °C, pH 6.9
How it was run: (§1)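 ILV methyl-labelled (13CH3/13CHD2) His-tagged hTMPK was expressed in E. coli and purified by cobalt affinity and cation exchange. Samples were in D2O with 20 mM MES, 150 mM NaCl, 10 mM MgCl2, 1 mM DTT, pH 6.9, plus 2 mM TMP or AZTMP. Protein was WT 0.8 mM and F105Y 0.4 mM. ADP was titrated at 0–2.4 ligand:protein across a 1H–13C HMQC series at 34 °C. KD and koff came from 2D lineshape fitting of five shifting methyl peaks (2-state model) with bootstrap errors.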

F105Y hTMPK [3] = biological target: T2, F105Y hTMPK (Homo sapiens, UniProt P23919, F105Y); assay: as above; details: for Kd / koff: 34 °C, pH 6.9
T2 sequence (P23919 1-212 F105Y): T1 sequence (P23919 1-212) with F105Y
How it was run: as §1

TMPK from yeast (ScTMPK) = details: cited from earlier work
F105Y hTMPK [4] = biological target: T2, F105Y hTMPK; details: cited from earlier work
WT hTMPK [5] = biological target: T1, WT hTMPK; details: cited from earlier work

With `Nc1ncnc2c1ncn2[C@@H]1O[C@H](COP(=O)(O)OP(=O)(O)O)[C@@H](O)[C@H]1O` [ADP] the “koff estimated from kex and pa” value (WT hTMPK [1]) was 31 ± 5.1 s^–1, the Kd (WT hTMPK [2]; ADP binding to WT hTMPK with 2 mM AZTMP bound) was 15 ± 1 µM and the Kd (WT hTMPK [2]; ADP binding to WT hTMPK with 2 mM TMP bound) was 15 ± 2.1 µM. The koff (WT hTMPK [2]; ADP off-rate from WT hTMPK with 2 mM AZTMP bound) was 24 ± 0.8 s^–1, the koff (WT hTMPK [2]; ADP off-rate from WT hTMPK with 2 mM TMP bound) was 12 ± 0.7 s^–1 and the “faster ADP off-rate (koff) with AZTMP bound than with TMP bound” value (WT hTMPK [2]; WT hTMPK) was 2 fold. It also gave a Kd (F105Y hTMPK [3]; ADP binding to F105Y hTMPK with 2 mM AZTMP bound) of 4.4 ± 1.7 µM, a Kd (F105Y hTMPK [3]; ADP binding to F105Y hTMPK with 2 mM TMP bound) of 4.2 ± 1.3 µM and a koff (F105Y hTMPK [3]; ADP off-rate from F105Y hTMPK with 2 mM AZTMP bound) of 0.20 ± 0.9 s^–1. The koff (F105Y hTMPK [3]; ADP off-rate from F105Y hTMPK with 2 mM TMP bound) was 2.7 ± 0.8 s^–1 and the “reduced ADP off-rate (koff) with AZTMP bound relative to TMP bound” value (F105Y hTMPK [3]; F105Y hTMPK) was 15 fold.

In the case of `Cc1cn([C@H]2C[C@H](O)[C@@H](COP(=O)(O)O)O2)c(=O)[nH]c1=O` [TMP, thymidine monophosphate], the kCAT (TMPK from yeast (ScTMPK)) is listed as 35 s^–1, the kCAT (F105Y hTMPK [4]; F105Y hTMPK, substrate phosphorylation) is listed as 0.17 s^–1 and the Km (F105Y hTMPK [4]; F105Y hTMPK) is listed as 4.2 µM. For the same compound, the “reduction of activity toward TMP by Phe105Tyr mutation” value (F105Y hTMPK [4]; F105Y vs WT hTMPK) was 4 fold, the Km (WT hTMPK [5]) was 6.3 µM and the kCAT (WT hTMPK [5]; substrate phosphorylation) was 0.73 s^–1.
